Bioassay records deposited in PubChem by Johns Hopkins Ion Channel Center.
KCNQ1 act = potentiators or activators of human KCNQ1 potassium channel | 310,000 compounds, 0.35% hits | P51787 | CHO-K1 KCNQ1, thallium flux FluxOR fluorescence; hits give high values | B-score at 10 µM | AID 2648;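 active = fluorescence ratio B-score, a plate-corrected score, at least three library SD, with initial intensity B-score within 5 SD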
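assay system = CHO-K1 cells stably expressing KCNQ1 | medium = assay buffer, equal DMSO in all wells | timing = 37 °C overnight plating, 90-min dark dye load, 20-min compound pretreatment | measured by = kinetic FluxOR thallium fluorescence, 10-s 1-Hz baseline, 110-s post-stimulus read | measure = fluorescence change relative to baseline, converted to B score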
KCNK3 block = human KCNK3 channel inhibition, primary screen | B-score at 10 µM | CHO-KCNK3 thallium flux, FluxOR fluorescence; hits give low values | 340,000 compounds, 0.84% hits;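 active = B-score under library mean minus 4 SD, starting fluorescence ratio at most library mean plus 5 SD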;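 also: more negative B-score means stronger inhibition of thallium flux through KCNK3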
hERG rescue = hERG (human) protection from proarrhythmic block; CHO-hERG, FluxOR thallium flux, dofetilide IC70 present; activation (rescue from dofetilide block), less the hit threshold, % at 10 µM; 310,000 compounds, 0.51% hits; AID 1511;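 active = activation above the mean of controls blocked by dofetilide plus 5 SD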;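 also: thallium influx through hERG after potassium depolarization seen as dye fluorescence rise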
KCNQ1 inh = blocks the human KCNQ1 potassium channel | CHO-K1 KCNQ1, FluxOR thallium flux fluorescence; hits give high values | B-score at 10 µM | 310,000 compounds, 1.3% hits;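 active = compounds whose thallium flux B-score, printed positive for inhibition, exceeds three library SD while starting fluorescence stays within three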;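 also: channel opened by potassium depolarization with thallium stimulus after 20 min compound exposure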
KCNK9 inh = blocks the human KCNK9 two-pore domain potassium channel. Q9NPC2. HEK293 KCNK9, FluxOR thallium flux fluorescence; hits give low values. B-score at 10 µM. 310,000 compounds, 1.2% hits;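 active = ratio B-score over 3 SD below the library mean, with starting fluorescence within 5 SD of its mean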;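 also: negative B-score means less thallium flux so channel inhibition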
Target sequence (Q9NPC2 whole entry, looked up, the tested form may be a part): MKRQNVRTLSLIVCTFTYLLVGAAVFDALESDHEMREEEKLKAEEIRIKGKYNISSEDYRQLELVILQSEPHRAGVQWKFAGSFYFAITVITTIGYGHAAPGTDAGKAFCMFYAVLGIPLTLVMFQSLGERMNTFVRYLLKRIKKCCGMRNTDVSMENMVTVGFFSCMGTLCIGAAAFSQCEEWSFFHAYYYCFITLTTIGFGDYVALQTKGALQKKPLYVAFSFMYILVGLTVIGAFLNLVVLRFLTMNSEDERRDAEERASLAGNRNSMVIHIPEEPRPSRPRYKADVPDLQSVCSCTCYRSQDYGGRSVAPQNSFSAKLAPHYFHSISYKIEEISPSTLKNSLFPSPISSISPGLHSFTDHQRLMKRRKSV
Kir21 block = Kir2.1 (mouse) channel inhibition; B-score at 10 µM; HEK293-Kir2.1, FluxOR thallium flux fluorescence; hits give low values; 310,000 compounds, 0.85% hits; P35561; AID 1672;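 active = fluorescence ratio B-score at or below minus 3 SD of library scores, with starting-brightness B-score within 2 SD, cut at about -4.2 in these data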;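 also: channel flux triggered by added potassium and thallium sulfate stimulus; B-score of peak minus minimum fluorescence over baseline after thallium stimulus; more negative B-score means stronger Kir2.1 block with less thallium influx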
KCNK9 block conf = human KCNK9 inhibitor confirmation; 4,900 compounds, 43% hits; shares compounds with KCNK9 inh; HEK293 KCNK9 cells, FluxOR thallium flux fluorescence; inhibition, % at 10 µM;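 active = thallium signal inhibited by more than 5 SD of the compound-free buffer control wells, on both duplicate plates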;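 also: 0% = assay buffer control wells without compound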
Kir2-1 spec = tests whether KCNK9 modulators also affect mouse Kir2.1; shares compounds with KCNK9 inh; Kir2.1 cells, FluxOR thallium flux fluorescence; inhibition, % at 10 µM; 4,900 compounds, 4% hits; AID 492993;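 active = thallium signal drop more than 5 SD beyond the mean of the no-compound control wells, seen in both duplicate plates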;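 also: signal is fluorescence rise after thallium addition divided by baseline fluorescence; plate controls were assay buffer only for no effect and full block by chlorpromazine control for full effect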
KCNK9 uninduced = second check of KCNK9 modulator effects in non-induced HEK293 cells; inhibition, % at 10 µM; shares compounds with KCNK9 inh; AID 492997; 4,900 compounds, 40% hits; FluxOR thallium flux;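 active = thallium signal drop beyond 5 SD of the untreated control mean, on both duplicate plates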;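 also: plate controls were buffer only IC0 wells for no effect and SID17386958 at its maximal inhibitory level for full effect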
KCNK3 inh conf = human KCNK3 channel inhibition, confirmation assay | CHO-KCNK3 thallium flux, FluxOR fluorescence; 0% buffer, 100% carvedilol maximal block | ratio percent of control, % at 10 µM | 2,400 compounds, 99% hits | shares compounds with KCNK3 block;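 active = ratio percent of control, averaged over triplicates, above buffer control mean plus 5 SD, cut at about 64% in these data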;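 also: ratio is the fluorescence rise from min to max over baseline after thallium stimulus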
KCNK3 noninduced = activity in cells without induced KCNK3 expression; shares compounds with KCNK3 block; non-induced KCNK3 parental cells, FluxOR thallium flux; hits give low values; thallium flux ratio (lower = more inhibition) at 10 µM; 2,400 compounds, 40% hits; AID 651747;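 active = thallium flux ratio, averaged over three wells, more than 5 SD below the buffer control mean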;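 also: host cells are CHO cells without KCNK3 induction; ratio is peak minus trough fluorescence over baseline then normalized to buffer controls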
The depositor's hits bear a star; i = inactive; / = no result given. Shown are actives, neighbours in structure and some others; about 3.7% of the full set was active somewhere.

SMILES	KCNQ1 act	KCNK3 block	hERG rescue	KCNQ1 inh	KCNK9 inh	Kir21 block	KCNK9 block conf	Kir2-1 spec	KCNK9 uninduced	KCNK3 inh conf	KCNK3 noninduced
CCCC1OC(c2cc3c(cc2Cl)OCO3)OCC1CC (stereo not given)	/	i	/	/	/	/	/	/	/	/	/
OCCn1cnc2c(SCc3ccccc3)ncnc21	/	i	/	/	/	/	/	/	/	/	/
COc1ccc(CCNS(=O)(=O)c2ccc(Br)s2)cc1	i	-9.42*	-8.9	i	-9.22*	-0.66	76.5%*	i	33.5%*	116.3*	i
COc1ccc(Cn2c(SCC(=O)NCc3ccco3)nc3ccsc3c2=O)cc1	i	i	-3.5	i	i	-0.02	/	/	/	/	/
Cc1nn(-c2ccccc2)c(Cl)c1/C=N/NC(=O)c1ccccc1F	i	-11.1*	-25.9	i	-14.4*	0.6	57.0%*	i	23.5%*	101.0*	i
COc1ccc(CN(C(=O)/C=C/c2ccccc2Cl)C2CCS(=O)(=O)C2)cc1 (stereo not given)	i	-11.1*	-7.7	i	-13.9*	1.91	49.0%*	i	31.5%*	103.0*	0.151*
Cc1cccc2sc(N(CCCN(C)C)C(=O)c3ccc(C(=O)c4ccccc4)cc3)nc12	i	i	-22.8	i	i	1.48	i	i	i	/	/
O=C(c1ccco1)N1c2ccccc2Sc2ccccc21	i	-9.23*	-9.2	i	-9.4*	-2.74	31.0%*	i	30.5%*	116.3*	i
S=C(NCc1ccccc1)NCc1ccccc1Cl	i	i	-2.8	i	i	-1.94	/	/	/	/	/
Cc1cccc(Nc2nc(C)nc3c2oc2ccccc23)c1	i	-9.01*	-11.4	i	-8.83*	-1.53	29.5%*	i	25.5%*	116.3*	i
CC(C)Cc1c2c([nH]c(=S)c1C#N)CCCC2	i	i	-2.4	i	i	-0.85	/	/	/	/	/
CCN(CC)C(=O)COc1ccc(-c2ccccc2)cc1	i	-10*	-3.5	i	-9.85*	0.45	41.0%*	i	i	84.3*	i
COc1cccc(C(=O)Nc2c(F)c(F)c(F)c(F)c2F)c1	i	i	-11.5	i	i	2.36	/	/	/	/	/
Cc1cc(=O)c(C(=O)Nc2ccc(N3CCOCC3)cc2N2CCOCC2)nn1-c1ccccc1Cl	/	i	/	/	/	/	/	/	/	/	/
O=C(NCCOc1ccc(Cl)cc1)c1cccc(S(=O)(=O)N2CCCC2)c1	/	i	/	/	/	/	/	/	/	/	/
Cc1ccc(S(=O)(=O)N(C)C)cc1NC(=O)c1cc(C(C)(C)C)nn1Cc1ccccc1	i	-12.4*	-5.4	i	-16.1*	-0.96	39.5%*	i	33.0%*	128.0*	0.136*
Cc1cc(C)c2nc(C)cc(N/N=C/c3ccc(O)cc3)c2c1	i	-11.6*	-35.7	10*	-15.4*	-10.1*	71.5%*	35.5%*	i	134.7*	0.124*
O=C(CSCC(=O)N1CCCc2ccccc21)Nc1nc(-c2ccccc2)cs1	i	-11.9*	-18.9	i	-17.5*	0.3	23.0%*	i	i	118.7*	0.144*
COc1cccc(NC(=O)CN(C)CC(=O)Nc2ccc(C)c(S(=O)(=O)N3CCOCC3)c2)c1	/	i	/	/	/	/	/	/	/	/	/
CN(C)c1ccc(C(=O)/C=C/c2cccnc2)cc1	i	i	-4.2	i	i	-0.13	/	/	/	/	/
COc1ccccc1NS(=O)(=O)c1ccc2[nH]c(=S)oc2c1	/	i	/	/	/	/	/	/	/	/	/
CN(CC(=O)Nc1ccc([N+](=O)[O-])cc1Br)Cc1c(F)cccc1Cl	i	-10.1*	-18.2	i	-14.8*	2	i	i	43.0%*	94.7*	0.156*
c1ccc(CN2CCC(Nc3nc(-c4ccccc4)nc4ccccc34)CC2)cc1	i	i	-18.7	i	i	-0.31	/	/	/	/	/
CC(=O)N(CCC(c1ccccc1)c1ccco1)Cc1cccs1 (stereo not given)	i	-10.5*	-14.8	i	-11.8*	-8.84*	56.0%*	i	30.5%*	93.7*	i
CCOc1cc(N2CCOCC2)c(OCC)cc1NC(=O)COc1cccc(CC)c1	/	i	/	/	/	/	/	/	/	/	/
SMILES	KCNQ1 act	KCNK3 block	hERG rescue	KCNQ1 inh	KCNK9 inh	Kir21 block	KCNK9 block conf	Kir2-1 spec	KCNK9 uninduced	KCNK3 inh conf	KCNK3 noninduced
CC(=O)c1ccc2c(c1)N(C)c1ccccc1S2	i	i	-6.5	i	i	0.82	i	i	i	/	/
CC(NC(=O)COC(=O)CCC(=O)c1ccc(F)cc1)c1ccccc1 (stereo not given)	/	i	/	/	/	/	/	/	/	/	/
N=c1c2c(-c3ccccc3)c(-c3ccccc3)n(Cc3ccco3)c2ncn1Cc1ccco1	i	-14.5*	-38.1	11*	-8.67*	-9.83*	54.5%*	45.5%*	31.0%*	110.3*	0.153*
COc1ccc(/C=N/NC(=O)c2ccccc2OCc2ccccc2)c(OC)c1	i	-12.5*	-19.6	11*	-20.7*	0.03	72.5%*	i	i	126.0*	0.141*
CCOC(=O)C1CCN(C(c2cccnc2)c2c(NC(=O)c3ccco3)sc(C)c2C)CC1 (stereo not given)	i	-10.7*	-17.4	i	-18.6*	-0.09	66.5%*	i	40.0%*	136.3*	0.114*
COC(=O)c1cc(-c2cc(OC)ccc2OC)nc2c1c(=O)n(C)c(=O)n2Cc1ccccc1	i	-10.7*	-9.9	i	i	0.78	i	i	i	101.3*	i
CN(C)c1ccccc1C(=O)N1CCCC(C(=O)c2ccc3ccccc3c2)C1 (stereo not given)	i	i	-23.8	i	i	0.59	i	i	i	/	/
CCCCC(=O)Nc1cccc(-c2csc(-c3ccccc3)n2)c1	i	-10.2*	-11.8	9*	-10.5*	-0.51	50.0%*	i	30.0%*	125.0*	0.154*
